Source: ChEMBL document CHEMBL4014343 (J Med Chem, 2017)
pIC50: −log10 of the molar value. ≈ marks a conversion by molar mass, not a printed value.

Tested on: not listed separately
Assay: Antiproliferative activity against human LXFL 529L cells after 3 days by SRB assay
Type: functional, cell-based
Details: Homo sapiens, LXFL 529L, 72 h

Row | Structure (SMILES) | pIC50
1 | COc1ccc2c(c1)/C(=C1/Nc3ccccc3/C1=N\OCC(O)CO)C(=O)N2 (stereo not drawn) | 6.28
2 | O=C1Nc2ccccc2/C1=C1/Nc2ccccc2/C1=N\OCCC(O)CO (stereo not drawn) | 6.19
3 | O=C1Nc2ccccc2/C1=C1/Nc2ccccc2/C1=N\OCCCC(O)CO (stereo not drawn) | 6.25
4 | CCO/N=C1/C(=C2/C(=O)Nc3ccccc32)Nc2ccccc21 | 5.12
5 | COc1ccc2c(c1)/C(=C1/Nc3ccccc3/C1=N\OCCN1CCN(C)CC1)C(=O)N2 | 5.92
6 | CN(C)c1ccc(NCCO/N=C2/C(=C3/C(=O)Nc4ccccc43)Nc3ccccc32)cc1 | 5.29
7 | O=C1Nc2ccc(O)cc2/C1=C1/Nc2ccccc2/C1=N\OCCO[C@@H]1O[C@H](CO)[C@@H](O)[C@H](O)[C@H]1O | 5.92
8 | O=C1Nc2ccccc2/C1=C1/Nc2ccccc2/C1=N\OCCCCO | 5.59

Molecular target: Cyclin-dependent kinase 2/cyclin E1 (Homo sapiens, UniProt P24941)
Assay: Inhibition of full length human C-terminal His6-tagged CDK2/N-terminal GST-tagged CyclinE expressed in baculovirus infected sf21 cells after 10 mins in presence of [gamma32P]ATP by beta counting method
Details: not given

Row | pIC50 | Structure (SMILES)
9 | 7.37 | COc1ccc2c(c1)/C(=C1/Nc3ccccc3/C1=N\OCC(O)CO)C(=O)N2 (stereo not drawn)
10 | 6.64 | O=C1Nc2ccccc2/C1=C1/Nc2ccccc2/C1=N\OCCC(O)CO (stereo not drawn)

Tested on: MCF7
Assay: Antiproliferative activity against human MCF7 cells after 3 days by SRB assay
Type: functional, cell-based
Details: Homo sapiens, MCF7, 72 h

Row | pIC50 | Structure (SMILES)
11 | 6.52 | COc1ccc2c(c1)/C(=C1/Nc3ccccc3/C1=N\OCC(O)CO)C(=O)N2 (stereo not drawn)

Tested on: not listed separately
Assay: Solubility of the compound in water by spectrophotometric method
Type: physicochemical
Details: not given
Method in brief: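 Ethanol standard solutions define absorbance maxima; aqueous solubility then quantified spectrophotometrically at that maximum by calibration.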

Row | Structure (SMILES) | solubility [µg/mL]
12 | COc1ccc2c(c1)/C(=C1/Nc3ccccc3/C1=N\OCC(O)CO)C(=O)N2 (stereo not drawn) | 50 (≈ 131 µM)
13 | COc1ccc2c(c1)/C(=C1/Nc3ccccc3/C1=N\OCCN1CCN(C)CC1)C(=O)N2 | 400 (≈ 923 µM)
14 | O=C1Nc2ccc(O)cc2/C1=C1/Nc2ccccc2/C1=N\OCCO[C@@H]1O[C@H](CO)[C@@H](O)[C@H](O)[C@H]1O | 5 (≈ 10 µM)

Second part, the compound after the results:

Row | solubility [µg/mL] | Structure (SMILES)
15 | 3 (≈ 8.21 µM) | O=C1Nc2ccccc2/C1=C1/Nc2ccccc2/C1=N\OCCC(O)CO (stereo not drawn)
16 | 2 (≈ 5.27 µM) | O=C1Nc2ccccc2/C1=C1/Nc2ccccc2/C1=N\OCCCC(O)CO (stereo not drawn)
17 | 1.4 (≈ 3.19 µM) | CN(C)c1ccc(NCCO/N=C2/C(=C3/C(=O)Nc4ccccc43)Nc3ccccc32)cc1
18 | 0.1 (≈ 0.286 µM) | O=C1Nc2ccccc2/C1=C1/Nc2ccccc2/C1=N\OCCCCO
